Experimental data from ChEMBL document CHEMBL4706590, “Design and characterization of cereblon-mediated androgen receptor proteolysis-targeting chimeras” (Eur J Med Chem, 2020).

System: VCaP
Experiment: Antiproliferative activity against human VCaP cells assessed as reduction in cell viability after 6 days by CellTiter-Glo assay
Format: functional
Settings: 144 h, time 6 day
In short: (§1)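 LNCaP seeded at 1.5 × 10³ and VCaP at 4 × 10³ cells per well in 96-well plates. Cells grown in IMDM with 10% FBS and antibiotic-antimycotic at 37 °C, 5% CO2, with DMSO as vehicle. IC50 from nonlinear regression of log(inhibitor) versus response.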

Row | Structure (SMILES) | CC50 [nM]
1 | CC1(C)[C@H](NC(=O)c2ccc(N3CCN(CCOC4CCN(C(=O)C5CCN(c6ccc7nnn(C8CCC(=O)NC8=O)c(=O)c7c6)CC5)CC4)CC3)cc2)C(C)(C)[C@H]1Oc1ccc(C#N)c(Cl)c1 (some centres undefined) | 80
2 | CC1(C)[C@H](NC(=O)c2ccc(N3CCN(CCC4CCN(C(=O)C5CN(c6ccc7nnn(C8CCC(=O)NC8=O)c(=O)c7c6)C5)CC4)CC3)cc2)C(C)(C)[C@H]1Oc1ccc(C#N)c(Cl)c1 (some centres undefined) | 37
3 | CC1(C)[C@H](NC(=O)c2ccc(N3CCN(CC4CCN(c5ccc6nnn(C7CCC(=O)NC7=O)c(=O)c6c5)CC4)CC3)cc2)C(C)(C)[C@H]1Oc1ccc(C#N)c(Cl)c1 (some centres undefined) | 81
4 | CC1(C)[C@H](NC(=O)c2ccc(N3CCN(C4CC5(CCN(C(=O)CNc6ccc7nnn(C8CCC(=O)NC8=O)c(=O)c7c6)CC5)C4)CC3)cc2)C(C)(C)[C@H]1Oc1ccc(C#N)c(Cl)c1 (some centres undefined) | 54
5 | CC1(C)[C@H](NC(=O)c2ccc(N3CCN(C4CC5(CCN(c6ccc7nnn(C8CCC(=O)NC8=O)c(=O)c7c6)CC5)C4)CC3)cc2)C(C)(C)[C@H]1Oc1ccc(C#N)c(Cl)c1 (some centres undefined) | 113

Target: T1, Protein cereblon/Androgen receptor (Homo sapiens, UniProt P10275+Q96SW2)
T1 sequence (P10275 whole entry, looked up): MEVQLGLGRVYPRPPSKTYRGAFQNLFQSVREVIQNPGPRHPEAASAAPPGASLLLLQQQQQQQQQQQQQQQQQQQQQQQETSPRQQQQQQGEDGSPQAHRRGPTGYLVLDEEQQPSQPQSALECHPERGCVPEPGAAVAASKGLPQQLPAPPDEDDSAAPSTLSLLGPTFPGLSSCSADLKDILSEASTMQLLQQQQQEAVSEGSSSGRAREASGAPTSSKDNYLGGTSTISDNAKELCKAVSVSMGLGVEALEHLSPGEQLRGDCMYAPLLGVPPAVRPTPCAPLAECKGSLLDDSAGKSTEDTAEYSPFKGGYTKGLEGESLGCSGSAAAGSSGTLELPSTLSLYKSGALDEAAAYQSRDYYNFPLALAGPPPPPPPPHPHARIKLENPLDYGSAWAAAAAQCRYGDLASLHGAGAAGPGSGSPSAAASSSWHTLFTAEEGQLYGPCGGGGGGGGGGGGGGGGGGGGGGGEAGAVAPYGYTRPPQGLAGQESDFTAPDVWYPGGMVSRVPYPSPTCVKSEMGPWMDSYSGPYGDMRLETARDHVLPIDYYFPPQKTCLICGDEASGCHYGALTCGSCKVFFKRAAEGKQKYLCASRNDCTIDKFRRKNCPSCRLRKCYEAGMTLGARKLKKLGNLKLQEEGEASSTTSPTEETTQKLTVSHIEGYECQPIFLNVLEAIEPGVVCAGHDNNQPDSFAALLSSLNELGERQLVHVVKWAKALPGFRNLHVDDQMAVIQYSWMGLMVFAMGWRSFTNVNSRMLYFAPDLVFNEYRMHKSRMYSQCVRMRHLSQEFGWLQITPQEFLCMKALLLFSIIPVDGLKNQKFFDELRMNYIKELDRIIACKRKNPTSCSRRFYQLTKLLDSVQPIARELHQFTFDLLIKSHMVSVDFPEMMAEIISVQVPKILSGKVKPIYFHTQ
T1 sequence (Q96SW2 whole entry, looked up): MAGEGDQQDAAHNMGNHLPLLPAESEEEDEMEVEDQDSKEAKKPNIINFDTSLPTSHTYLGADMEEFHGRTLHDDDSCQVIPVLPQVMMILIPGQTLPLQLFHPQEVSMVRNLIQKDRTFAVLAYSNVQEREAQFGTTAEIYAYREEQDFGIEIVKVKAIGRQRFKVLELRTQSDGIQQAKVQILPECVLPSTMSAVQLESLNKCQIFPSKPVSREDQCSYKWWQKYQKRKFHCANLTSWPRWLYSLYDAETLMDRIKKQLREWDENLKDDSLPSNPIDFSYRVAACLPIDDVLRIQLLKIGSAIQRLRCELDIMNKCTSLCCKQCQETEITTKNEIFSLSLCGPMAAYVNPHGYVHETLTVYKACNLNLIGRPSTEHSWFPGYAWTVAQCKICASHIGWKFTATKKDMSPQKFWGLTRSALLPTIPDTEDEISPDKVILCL
Experiment: Protac activity at CRBN/AR in human LNCaP cells assessed as AR degradation at 10 uM by Western blotting analysis relative to control
Format: cell-based
Settings: not given
In short: (§2)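 LNCaP (IMDM) or 22RV1 (RPMI 1640) cells with 10% FBS at 37 °C, 5% CO2, treated with DMSO vehicle as control. Cells lysed in RIPA buffer (50 mM Tris-HCl pH 7.5, 150 mM NaCl, 1% Triton X-100, 0.1% SDS, 0.5% deoxycholate, protease inhibitors). Protein quantified by Bradford assay. Immunoblotted for AR with tubulin as loading control, HRP chemiluminescence detection.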

Row | Structure (SMILES) | Activity [%]
6 | CC1(C)[C@H](NC(=O)c2ccc(N3CCN(CCOC4CCN(C(=O)C5CCN(c6ccc7nnn(C8CCC(=O)NC8=O)c(=O)c7c6)CC5)CC4)CC3)cc2)C(C)(C)[C@H]1Oc1ccc(C#N)c(Cl)c1 (some centres undefined) | 98
7 | CC1(C)[C@H](NC(=O)c2ccc(N3CCN(CCC4CCN(C(=O)C5CN(c6ccc7nnn(C8CCC(=O)NC8=O)c(=O)c7c6)C5)CC4)CC3)cc2)C(C)(C)[C@H]1Oc1ccc(C#N)c(Cl)c1 (some centres undefined) | 96
8 | CC1(C)[C@H](NC(=O)c2ccc(N3CCN(CC4CCN(c5ccc6nnn(C7CCC(=O)NC7=O)c(=O)c6c5)CC4)CC3)cc2)C(C)(C)[C@H]1Oc1ccc(C#N)c(Cl)c1 (some centres undefined) | 95
9 | CC1(C)[C@H](NC(=O)c2ccc(N3CCN(C4CC5(CCN(C(=O)CNc6ccc7nnn(C8CCC(=O)NC8=O)c(=O)c7c6)CC5)C4)CC3)cc2)C(C)(C)[C@H]1Oc1ccc(C#N)c(Cl)c1 (some centres undefined) | 39
10 | CC1(C)[C@H](NC(=O)c2ccc(N3CCN(C4CC5(CCN(c6ccc7nnn(C8CCC(=O)NC8=O)c(=O)c7c6)CC5)C4)CC3)cc2)C(C)(C)[C@H]1Oc1ccc(C#N)c(Cl)c1 (some centres undefined) | 81

System: LNCaP
Experiment: Antiproliferative activity against human LNCaP cells assessed as reduction in cell viability after 6 days by CellTiter-Glo assay
Format: functional
Settings: 144 h, time 6 day
In short: as §1

Row | Structure (SMILES) | CC50 [nM]
11 | CC1(C)[C@H](NC(=O)c2ccc(N3CCN(CCOC4CCN(C(=O)C5CCN(c6ccc7nnn(C8CCC(=O)NC8=O)c(=O)c7c6)CC5)CC4)CC3)cc2)C(C)(C)[C@H]1Oc1ccc(C#N)c(Cl)c1 (some centres undefined) | 847
12 | CC1(C)[C@H](NC(=O)c2ccc(N3CCN(CCC4CCN(C(=O)C5CN(c6ccc7nnn(C8CCC(=O)NC8=O)c(=O)c7c6)C5)CC4)CC3)cc2)C(C)(C)[C@H]1Oc1ccc(C#N)c(Cl)c1 (some centres undefined) | 538
13 | CC1(C)[C@H](NC(=O)c2ccc(N3CCN(CC4CCN(c5ccc6nnn(C7CCC(=O)NC7=O)c(=O)c6c5)CC4)CC3)cc2)C(C)(C)[C@H]1Oc1ccc(C#N)c(Cl)c1 (some centres undefined) | 259
14 | CC1(C)[C@H](NC(=O)c2ccc(N3CCN(C4CC5(CCN(C(=O)CNc6ccc7nnn(C8CCC(=O)NC8=O)c(=O)c7c6)CC5)C4)CC3)cc2)C(C)(C)[C@H]1Oc1ccc(C#N)c(Cl)c1 (some centres undefined) | 208
15 | CC1(C)[C@H](NC(=O)c2ccc(N3CCN(C4CC5(CCN(c6ccc7nnn(C8CCC(=O)NC8=O)c(=O)c7c6)CC5)C4)CC3)cc2)C(C)(C)[C@H]1Oc1ccc(C#N)c(Cl)c1 (some centres undefined) | 214

System: not listed separately
Experiment: Metabolic stability in mouse liver microsomes assessed as compound remaining at 1 uM after 30 mins in presence of NADPH-regenerating system
Format: ADME, Microsome
Settings: read-out: Stabilty
In short: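 Mouse liver microsomes at 0.5 mg protein/mL in 100 mM PBS, pH 7.4. Reaction started with NADPH-regenerating solution (1.3 mM NADP+, 3.3 mM glucose-6-phosphate, 0.4 U/mL G6PDH, 3.3 mM MgCl2). Incubated 30 min at 37 °C, stopped with ice-cold acetonitrile, centrifuged. Percent remaining reported as mean ± SD, n = 3.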

Row | Structure (SMILES) | remaining at 0.5 h, 1 µM [%]
16 | CC1(C)[C@H](NC(=O)c2ccc(N3CCN(CCOC4CCN(C(=O)C5CCN(c6ccc7nnn(C8CCC(=O)NC8=O)c(=O)c7c6)CC5)CC4)CC3)cc2)C(C)(C)[C@H]1Oc1ccc(C#N)c(Cl)c1 (some centres undefined) | 78.4
17 | CC1(C)[C@H](NC(=O)c2ccc(N3CCN(CCC4CCN(C(=O)C5CN(c6ccc7nnn(C8CCC(=O)NC8=O)c(=O)c7c6)C5)CC4)CC3)cc2)C(C)(C)[C@H]1Oc1ccc(C#N)c(Cl)c1 (some centres undefined) | 92.9
18 | CC1(C)[C@H](NC(=O)c2ccc(N3CCN(CC4CCN(c5ccc6nnn(C7CCC(=O)NC7=O)c(=O)c6c5)CC4)CC3)cc2)C(C)(C)[C@H]1Oc1ccc(C#N)c(Cl)c1 (some centres undefined) | 71.7
19 | CC1(C)[C@H](NC(=O)c2ccc(N3CCN(C4CC5(CCN(C(=O)CNc6ccc7nnn(C8CCC(=O)NC8=O)c(=O)c7c6)CC5)C4)CC3)cc2)C(C)(C)[C@H]1Oc1ccc(C#N)c(Cl)c1 (some centres undefined) | 85.5

Target: T1, Protein cereblon/Androgen receptor
Experiment: Protac activity at CRBN/AR in human LNCaP cells assessed as AR degradation at 1 uM by Western blotting analysis relative to control
Format: cell-based
Settings: not given
In short: as §2

Row | Structure (SMILES) | Activity [%]
20 | CC1(C)[C@H](NC(=O)c2ccc(N3CCN(CCOC4CCN(C(=O)C5CCN(c6ccc7nnn(C8CCC(=O)NC8=O)c(=O)c7c6)CC5)CC4)CC3)cc2)C(C)(C)[C@H]1Oc1ccc(C#N)c(Cl)c1 (some centres undefined) | 92
21 | CC1(C)[C@H](NC(=O)c2ccc(N3CCN(CCC4CCN(C(=O)C5CN(c6ccc7nnn(C8CCC(=O)NC8=O)c(=O)c7c6)C5)CC4)CC3)cc2)C(C)(C)[C@H]1Oc1ccc(C#N)c(Cl)c1 (some centres undefined) | 84
22 | CC1(C)[C@H](NC(=O)c2ccc(N3CCN(CC4CCN(c5ccc6nnn(C7CCC(=O)NC7=O)c(=O)c6c5)CC4)CC3)cc2)C(C)(C)[C@H]1Oc1ccc(C#N)c(Cl)c1 (some centres undefined) | 91
23 | CC1(C)[C@H](NC(=O)c2ccc(N3CCN(C4CC5(CCN(C(=O)CNc6ccc7nnn(C8CCC(=O)NC8=O)c(=O)c7c6)CC5)C4)CC3)cc2)C(C)(C)[C@H]1Oc1ccc(C#N)c(Cl)c1 (some centres undefined) | 77
24 | CC1(C)[C@H](NC(=O)c2ccc(N3CCN(C4CC5(CCN(c6ccc7nnn(C8CCC(=O)NC8=O)c(=O)c7c6)CC5)C4)CC3)cc2)C(C)(C)[C@H]1Oc1ccc(C#N)c(Cl)c1 (some centres undefined) | 95

Target: T1, Protein cereblon/Androgen receptor
Experiment: Protac activity at CRBN/AR in human LNCaP cells assessed as AR degradation at 0.1 uM by western blotting analysis relative to control
Format: cell-based
Settings: not given
In short: as §2

Row | Structure (SMILES) | Activity [%]
25 | CC1(C)[C@H](NC(=O)c2ccc(N3CCN(CCOC4CCN(C(=O)C5CCN(c6ccc7nnn(C8CCC(=O)NC8=O)c(=O)c7c6)CC5)CC4)CC3)cc2)C(C)(C)[C@H]1Oc1ccc(C#N)c(Cl)c1 (some centres undefined) | 72
26 | CC1(C)[C@H](NC(=O)c2ccc(N3CCN(CCC4CCN(C(=O)C5CN(c6ccc7nnn(C8CCC(=O)NC8=O)c(=O)c7c6)C5)CC4)CC3)cc2)C(C)(C)[C@H]1Oc1ccc(C#N)c(Cl)c1 (some centres undefined) | 74
27 | CC1(C)[C@H](NC(=O)c2ccc(N3CCN(CC4CCN(c5ccc6nnn(C7CCC(=O)NC7=O)c(=O)c6c5)CC4)CC3)cc2)C(C)(C)[C@H]1Oc1ccc(C#N)c(Cl)c1 (some centres undefined) | 79
28 | CC1(C)[C@H](NC(=O)c2ccc(N3CCN(C4CC5(CCN(C(=O)CNc6ccc7nnn(C8CCC(=O)NC8=O)c(=O)c7c6)CC5)C4)CC3)cc2)C(C)(C)[C@H]1Oc1ccc(C#N)c(Cl)c1 (some centres undefined) | 61
29 | CC1(C)[C@H](NC(=O)c2ccc(N3CCN(C4CC5(CCN(c6ccc7nnn(C8CCC(=O)NC8=O)c(=O)c7c6)CC5)C4)CC3)cc2)C(C)(C)[C@H]1Oc1ccc(C#N)c(Cl)c1 (some centres undefined) | 15
